Activity calls are given as the source filed them. The rule behind the calls is not given here.
Assays:
[1] = system: Human immunodeficiency virus 1; assay: Antiviral activity against Human immunodeficiency virus 1 3B infected in human CEM cells assessed as reduction of virus-induced giant cell formation at 250 uM after 4 to 5 days; format: functional, organism-based; settings: CCRF-CEM
Procedure, shortened: (§1)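 CEM cells at 3 × 10^5 cells/mL were infected with HIV at 100 CCID50 per mL in the presence of compound dilutions. They were held 4–5 days at 37 °C in humidified CO2. Syncytium (giant cell) formation was scored microscopically, and EC50 was taken as the concentration inhibiting giant cell formation by 50%.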

MDCK = assay: Cytotoxicity against dog MDCK cells assessed as alteration of cell morphology up to 100 uM by microscopic analysis; format: cell-based, Canis lupus familiaris
Procedure, shortened: (§2)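 Uninfected host-cell cultures were exposed to compound and examined by microscopy. Cytotoxicity was expressed as the minimum cytotoxic concentration (MCC) causing a microscopically detectable alteration of normal cell morphology.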

[2] = system: Respiratory syncytial virus; assay: Antiviral activity against Respiratory syncytial virus long infected in human HeLa cells assessed as reduction of virus-induced cytopathogenicity at 250 uM; format: functional, organism-based
Procedure, shortened: (§3)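 Confluent monolayers (HEL fibroblasts, Vero, or HeLa cells as listed) were infected with 100 CCID50 of virus in the presence of varying compound concentrations. Virus-induced cytopathicity or plaque formation was scored once cytopathicity was complete in untreated infected controls. EC50 was taken as the concentration reducing cytopathogenicity or plaque formation by 50%.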

Influenza A virus [3] = assay: Antiviral activity against Influenza A virus H3N2 infected in dog MDCK cells assessed as reduction of virus-induced cytopathogenicity at 250 uM; format: functional, organism-based
Procedure, shortened: (§4)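 Confluent cell monolayers were infected with 100 CCID50 of virus while exposed to varying compound concentrations. Cytopathicity was scored once it was complete in untreated infected controls. EC50 was taken as the concentration that reduced virus-induced cytopathogenicity by 50%.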

Feline coronavirus = assay: Antiviral activity against Feline coronavirus infected in cat CRFK cells assessed as reduction of virus-induced cytopathogenicity at 250 uM; format: functional, organism-based
Punta Toro virus = assay: Antiviral activity against Punta Toro virus infected in african green monkey Vero cells assessed as reduction of virus-induced cytopathogenicity at 250 uM; format: functional, organism-based; procedure, shortened: as §3
Influenza A virus [4] = assay: Antiviral activity against Influenza A virus H1N1 infected in dog MDCK cells assessed as reduction of virus-induced cytopathogenicity at 250 uM; format: functional, organism-based; procedure, shortened: as §4
[5] = system: Vesicular stomatitis virus; assay: Antiviral activity against Vesicular stomatitis virus infected in human HEL cells assessed as reduction of virus-induced cytopathogenicity at 250 uM; format: functional, organism-based; procedure, shortened: as §4
Human respirovirus 3 = assay: Antiviral activity against Parainfluenza virus 3 infected in african green monkey Vero cells assessed as reduction of virus-induced cytopathogenicity at 250 uM; format: functional, organism-based; procedure, shortened: as §3
Vero = assay: Cytotoxicity against african green monkey Vero cells assessed as alteration of cell morphology up to 100 uM by microscopic analysis; format: cell-based; settings: chlorocebus sabaeus; procedure, shortened: as §2
Felid alphaherpesvirus 1 = assay: Antiviral activity against Feline herpes virus infected in cat CRFK cells assessed as reduction of virus-induced cytopathogenicity at 250 uM; format: functional, organism-based
Human alphaherpesvirus 2 = assay: Antiviral activity against Herpes simplex virus 2 G infected in human HEL cells assessed as reduction of virus-induced cytopathogenicity at 250 uM; format: functional, organism-based; settings: strain G; procedure, shortened: as §3
CCRF-CEM = assay: Cytostatic activity against human CEM cells assessed as inhibition of cell proliferation after 72 hrs by Coulter counter analysis; format: functional, cell-based
Procedure, shortened: (§5)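 Each well received (5–7.5) × 10^4 tumor cells plus compound. L1210 cells grew 48 h and CEM and HeLa cells grew 72 h, at 37 °C in humidified CO2. Cells were then counted electronically, and IC50 was taken as the concentration inhibiting proliferation by 50%.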

Sindbis virus = assay: Antiviral activity against Sindbis virus infected in african green monkey Vero cells assessed as reduction of virus-induced cytopathogenicity at 250 uM; format: functional, organism-based; procedure, shortened: as §3
[6] = Cytotoxicity against cat CRFK cells assessed as alteration of cell morphology up to 100 uM by microscopic analysis; format: cell-based, Felis catus; procedure, shortened: as §2
Human alphaherpesvirus 1 [7] = assay: Antiviral activity against thymidine kinase-deficient, ACV-resistant Herpes simplex virus 1 KOS infected in human HEL cells assessed as reduction of virus-induced cytopathogenicity at 250 uM; format: functional, organism-based; procedure, shortened: as §4
HeLa [8] = assay: Cytotoxicity against human HeLa cells assessed as alteration of cell morphology up to 100 uM by microscopic analysis; format: cell-based; procedure, shortened: as §2
[9] = system: Vesicular stomatitis virus; assay: Antiviral activity against Vesicular stomatitis virus infected in human HeLa cells assessed as reduction of virus-induced cytopathogenicity at 250 uM; format: functional, organism-based; procedure, shortened: as §4
[10] = system: Human immunodeficiency virus 2; assay: Antiviral activity against Human immunodeficiency virus 2 ROD infected in human CEM cells assessed as reduction of virus-induced giant cell formation at 250 uM after 4 to 5 days; format: functional, organism-based; settings: CCRF-CEM; procedure, shortened: as §1
HEL = assay: Cytotoxicity against human HEL cells assessed as alteration of cell morphology up to 100 uM by microscopic analysis; format: cell-based; procedure, shortened: as §2
HeLa [11] = assay: Cytostatic activity against human HeLa cells assessed as inhibition of cell proliferation after 72 hrs by Coulter counter analysis; format: functional, cell-based; procedure, shortened: as §5
Influenza B virus = assay: Antiviral activity against Influenza B virus infected in dog MDCK cells assessed as reduction of virus-induced cytopathogenicity at 250 uM; format: functional, organism-based; procedure, shortened: as §4
Human alphaherpesvirus 1 [12] = assay: Antiviral activity against Herpes simplex virus 1 KOS infected in human HEL cells assessed as reduction of virus-induced cytopathogenicity at 250 uM; format: functional, organism-based; procedure, shortened: as §3
L1210 = assay: Cytostatic activity against mouse L1210 cells assessed as inhibition of cell proliferation after 48 hrs by Coulter counter analysis; format: functional, cell-based; settings: L1210, 48 h; procedure, shortened: as §5
Coxsackievirus B4 = assay: Antiviral activity against Coxsackievirus B4 infected in african green monkey Vero cells assessed as reduction of virus-induced cytopathogenicity at 250 uM; format: functional, organism-based; procedure, shortened: as §3
[13] = system: Mammalian orthoreovirus 1; assay: Antiviral activity against Reovirus 1 infected in african green monkey Vero cells assessed as reduction of virus-induced cytopathogenicity at 250 uM; format: functional, organism-based; procedure, shortened: as §3

Structure (SMILES) | inhibition [1] | Activity (MDCK) | inhibition [2] | inhibition (Influenza A virus [3]) | inhibition (Feline coronavirus) | inhibition (Punta Toro virus) | inhibition (Influenza A virus [4]) | inhibition [5] | inhibition (Human respirovirus 3) | Activity (Vero) | inhibition (Felid alphaherpesvirus 1) | inhibition (Human alphaherpesvirus 2) | IC50 (CCRF-CEM) [µM] | inhibition (Sindbis virus) | Activity [6] | inhibition (Human alphaherpesvirus 1 [7]) | Activity (HeLa [8]) | inhibition [9] | inhibition [10] | Activity (HEL) | other results
CCOP(=O)(OCC)[C@H]1C[C@H](C(=O)Nc2ccccc2F)ON1C (mixture of isomers) | inactive | Non-toxic | inactive | inactive | inactive | inactive | inactive | inactive | inactive | Non-toxic | inactive | inactive | > 250 | inactive | Non-toxic | inactive | Non-toxic | inactive | inactive | Non-toxic | IC50 (HeLa [11]): ≥ 250 µM; inhibition (Influenza B virus): inactive; inhibition (Human alphaherpesvirus 1 [12]): inactive; IC50 (L1210): > 250 µM; inhibition (Coxsackievirus B4): inactive; inhibition [13]: inactive
CCOP(=O)(OCC)[C@H]1C[C@H](C(=O)Nc2cccc(F)c2)ON1C (mixture of isomers) | inactive | Non-toxic | inactive | inactive | inactive | inactive | inactive | inactive | inactive | Non-toxic | inactive | inactive | > 250 | inactive | Non-toxic | inactive | Non-toxic | inactive | inactive | Non-toxic | IC50 (HeLa [11]): > 250 µM; inhibition (Influenza B virus): inactive; inhibition (Human alphaherpesvirus 1 [12]): inactive; IC50 (L1210): > 250 µM; inhibition (Coxsackievirus B4): inactive; inhibition [13]: inactive
CCOP(=O)(OCC)[C@@H]1C[C@H](C(=O)Nc2cccc(F)c2)ON1C (mixture of isomers) | inactive | Non-toxic | inactive | inactive | inactive | inactive | inactive | inactive | inactive | Non-toxic | inactive | inactive | ≥ 250 | inactive | Non-toxic | inactive | Non-toxic | inactive | inactive | Non-toxic | IC50 (HeLa [11]): ≥ 250 µM; inhibition (Influenza B virus): inactive; inhibition (Human alphaherpesvirus 1 [12]): inactive; IC50 (L1210): 228 µM; inhibition (Coxsackievirus B4): inactive; inhibition [13]: inactive
CCOP(=O)(OCC)[C@H]1C[C@H](C(=O)Nc2ccc(Br)cc2)ON1C (mixture of isomers) | inactive | Non-toxic | inactive | inactive | inactive | inactive | inactive | inactive | inactive | Non-toxic | inactive | inactive | 227 | inactive | Non-toxic | inactive | Non-toxic | inactive | inactive | Non-toxic | IC50 (HeLa [11]): ≥ 250 µM; inhibition (Influenza B virus): inactive; inhibition (Human alphaherpesvirus 1 [12]): inactive; IC50 (L1210): 177 µM; inhibition (Coxsackievirus B4): inactive; inhibition [13]: inactive
CCOP(=O)(OCC)[C@@H]1C[C@H](C(=O)Nc2ccc(Cl)cc2)ON1C (mixture of isomers) | inactive | Non-toxic | inactive | inactive | inactive | inactive | inactive | inactive | inactive | Non-toxic | inactive | inactive | ≥ 250 | inactive | Non-toxic | inactive | Non-toxic | inactive | inactive | Non-toxic | IC50 (HeLa [11]): > 250 µM; inhibition (Influenza B virus): inactive; inhibition (Human alphaherpesvirus 1 [12]): inactive; IC50 (L1210): 170 µM; inhibition (Coxsackievirus B4): inactive; inhibition [13]: inactive
CCOP(=O)(OCC)[C@H]1C[C@H](C(=O)Nc2ccccc2[N+](=O)[O-])ON1C (mixture of isomers) | inactive | Non-toxic | inactive | inactive | inactive | inactive | inactive | inactive | inactive | Non-toxic | inactive | inactive | ≥ 250 | inactive | Non-toxic | inactive | Non-toxic | inactive | inactive | Non-toxic | IC50 (HeLa [11]): > 250 µM; inhibition (Influenza B virus): inactive; inhibition (Human alphaherpesvirus 1 [12]): inactive; IC50 (L1210): 168 µM; inhibition (Coxsackievirus B4): inactive; inhibition [13]: inactive
CCOP(=O)(OCC)[C@@H]1C[C@H](C(=O)Nc2ccc(C(C)=O)cc2)ON1C (racemic) | inactive | Non-toxic | inactive | inactive | inactive | inactive | inactive | inactive | inactive | Non-toxic | inactive | inactive | 227 | inactive | Non-toxic | inactive | Non-toxic | inactive | inactive | Non-toxic | IC50 (HeLa [11]): 211 µM; inhibition (Influenza B virus): inactive; inhibition (Human alphaherpesvirus 1 [12]): inactive; IC50 (L1210): 150 µM; inhibition (Coxsackievirus B4): inactive; inhibition [13]: inactive
